Compound activity deposited in PubChem BioAssay by The Scripps Research Institute Molecular Screening Center.
Sampled rows, rich in hits. Any-hit rate of the full collection: about 2.7%.
HTRA1 inh: inhibitors of human serine peptidase HTRA1 | Q92743 | recombinant HTRA1, FP-rhodamine activity-based probe, fluorescence polarization | inhibition, % at 5.96 µM | 340,000 tested, 0.5% active; in the data active = inhibition above about 36%;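 note: 0% = enzyme with DMSO and 100% = wells lacking enzyme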
TCR CD3 inh: human TCR-CD3 binding inhibition; TAMRA-labeled TCR probe fluorescence, biochemical; inhibition, % at 9.4 µM; 360,000 tested, 0.37% active; AID 651800; in the data active = inhibition above about 19%;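 note: recombinant mutant TCR 2C K166C tagged with TAMRA read by polarization; 0% = receptor in buffer alone and 100% = receptor with positive control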
mABHD4 FP: inhibits mouse alpha/beta hydrolase domain 4. inhibition, % at 8.92 µM. purified mABHD4, FP-Rh probe fluorescence polarization. AID 720543. 370,000 tested, 0.54% active;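 active = inhibition exceeding the mean over every tested compound plus 3 SD, cut at about 30% in these data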;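 note: 0% = plate median of compound wells and 100% = S159A mutant with DMSO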
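Assay system: Wild-type mouse ABHD4 protein | Medium: HEPES pH 7.0 buffer, 150 mM NaCl, 0.01% Pluronic F-127 | Incubation: Enzyme–compound pre-incubation 45 min, then probe 60 min, both 25 °C | Technique: Fluorescence polarization with parallel and perpendicular emission, 525/598 nm | Evaluation: % inhibition of FP-Rh probe binding versus controls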
SIAE inh: blocks human sialic acid acetylesterase; SIAE FP-Rh probe binding, fluorescence polarization; inhibition, % at 9.66 µM; 370,000 tested, 0.69% active;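 active = inhibition above a cutoff: mean of compounds within the control limits plus 3 SD of those, cut at about 17% in these data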;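 note: 0% = plate median of compound wells and 100% = probe without SIAE protein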
Target sequence (Q9HAT2 whole entry, looked up): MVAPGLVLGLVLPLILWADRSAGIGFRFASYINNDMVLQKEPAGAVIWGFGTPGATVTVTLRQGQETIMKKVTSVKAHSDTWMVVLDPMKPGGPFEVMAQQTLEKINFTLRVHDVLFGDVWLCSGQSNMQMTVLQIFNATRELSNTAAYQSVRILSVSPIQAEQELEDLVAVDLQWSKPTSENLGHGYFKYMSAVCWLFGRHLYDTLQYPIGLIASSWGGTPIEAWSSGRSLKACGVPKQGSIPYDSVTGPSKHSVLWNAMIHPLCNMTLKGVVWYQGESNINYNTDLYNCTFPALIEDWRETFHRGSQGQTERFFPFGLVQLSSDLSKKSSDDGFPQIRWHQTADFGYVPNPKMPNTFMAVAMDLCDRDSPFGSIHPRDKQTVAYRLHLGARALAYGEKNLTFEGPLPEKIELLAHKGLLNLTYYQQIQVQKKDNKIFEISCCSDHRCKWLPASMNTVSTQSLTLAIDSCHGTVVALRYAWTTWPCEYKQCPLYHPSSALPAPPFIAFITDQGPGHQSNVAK
PRMT1 FP inh: PRMT1 (human) inhibition, primary screen; recombinant PRMT1, activity-based probe fluorescence polarization; Q99873; AID 652257; 370,000 tested, 1.3% active; inhibition, % at 2.79 µM;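 active = inhibition above about 21% made by adding two undisclosed values, limit read from the data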
PRMT1 confirm: confirmation of human PRMT1 inhibitors. inhibition, % at 2.79 µM. AID 687036. shares compounds with PRMT1 FP inh. recombinant His-PRMT1, activity-based probe fluorescence polarization. 3,300 tested, 42% active;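 active = mean inhibition across replicates above the hit cutoff derived for the earlier primary screen, cut at about 22% in these data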
The depositor's hits bear a star; . = not tested or not shown.

SMILES | HTRA1 inh | TCR CD3 inh | mABHD4 FP | SIAE inh | PRMT1 FP inh | PRMT1 confirm
COc1ccc(C2C3=C(N=C4SCC(=O)N42)c2ccccc2CC3)cc1OC (stereo not given) | -7 | 0 | -4 | -5 | 54* | 19
COc1ccccc1NC(=O)CSc1nc2c(sc3ccccc32)c(=O)n1CCN(C)C | -3 | 10 | 6 | -4 | 70* | 72*
Cc1cc(C)nc(S/C=C/C(=O)c2ccccc2F)n1 | 2 | -12 | 5 | 1 | 25* | 19
O=C1C(=Cc2ccccc2O)SC(=S)N1CCCN1CCOCC1 | 3 | 1 | 4 | 5 | 68* | 83*
O=C(CSc1nnc(-c2cccnc2)n1-c1ccccc1)Nc1ccc2c(c1)OCCO2 | . | . | 7 | -6 | -2 | .
C=CCCC1CN(Cc2ccc(OC)cc2)S(=O)(=O)c2c(cccc2N2CCCC2)O1 (stereo not given) | . | 0 | -3 | -9 | -3 | .
N#Cc1c([N+](=O)[O-])cc([N+](=O)[O-])cc1S(=O)(=O)Cc1ccccc1 | 11 | -3 | 5 | 8 | 72* | 61*
COc1ccc(NC(=O)Nc2nc(C(N)C3CCCCC3)cs2)cc1 (stereo not given) | . | -1 | -2 | 5 | -4 | .
O=C(O)C(c1ccccc1)N1C(=O)/C(=C\c2ccc(O)c(O)c2)SC1=S (stereo not given) | -30 | -31 | -1 | -72 | 39* | 45*
CCc1ccccc1N1CSC2=C(C#N)C(c3ccccc3F)CC(=O)N2C1 (stereo not given) | -2 | -2 | 19 | 3 | 54* | 42*
CCc1c(O)nc(SCC(=O)Nc2ccc(Br)cc2)n(-c2ccc(C)cc2)c1=O | -16 | -7 | 3 | 1 | 45* | 33*
O=C1C(Cl)=C(N2CCCCCC2)C(=O)N1c1ccccc1 | -11 | -1 | -2 | 3 | 2 | .
CCOc1ccc(Cl)cc1C1=CC(=O)C[C@H](c2ccc(OC)cc2)C1 | -51 | 2 | -22 | 3 | 0 | .
CCOC(=O)C1=C(N)Oc2ccc3ccccc3c2C1c1cccnc1 (stereo not given) | -22 | -2 | -9 | -4 | -1 | .
COc1ccc(NC(=O)CSc2nnc(NC(=O)C3CC3)s2)cc1OC | 5 | 5 | -5 | 1 | -3 | .
O=C(CSc1nnc(-c2cccc(Cl)c2)n1Cc1ccco1)c1ccc(F)cc1 | . | . | 1 | 3 | -3 | .
COc1ccc(/C(C)=N/NC(=O)CNC(=O)/C=C\c2ccccc2OC)c(OC)c1 | -3 | 3 | 1 | 0 | 1 | .
CC(NC(=O)c1ccc2c(c1)C(=O)N(Cc1cccnc1)C2=O)c1ccccc1 (stereo not given) | -4 | -4 | 8 | -4 | 2 | .
O=C(CCNC(=O)c1ccco1)NCCc1ccc(Cl)cc1 | 3 | 4 | -1 | -3 | 47* | 1
C=CCNC(=O)c1ccsc1N | . | 16 | 21 | 8 | 27* | 12
COc1cccc(NC(=O)C2C3C=CC(O3)C2C(=O)O)c1 (stereo not given) | 7 | 3 | 7 | 2 | -1 | .
O=S(=O)(NC1=NCCCCC1)c1ccc2sc(NS(=O)(=O)c3ccc4ccccc4c3)nc2c1 | -10 | 3 | -21 | -26 | 44* | 27*
CN1CCCC(OC(=O)c2ccc(S(=O)(=O)N(C)C)cc2)C1 (stereo not given) | 2 | -2 | 9 | -2 | 34* | -1
O=C(CSc1nccn(-c2ccc3c(c2)OCCO3)c1=O)Nc1ccccc1 | -1 | -5 | 6 | 9 | 45* | 24*
O=C1C=CC(=O)N1 | 0 | 5 | -16 | -11 | 78* | 87*
SMILES | HTRA1 inh | TCR CD3 inh | mABHD4 FP | SIAE inh | PRMT1 FP inh | PRMT1 confirm
O=C(Nc1cccc(C(=O)O)c1)/C(=C\c1ccco1)NC(=O)c1ccc(Br)o1 | 0 | 0 | 7 | 0 | 34* | 1
COc1ccccc1OCC(=O)Sc1ccc(C)cc1 | -1 | -2 | 4 | -2 | 39* | 79*
CN(C)c1ccc(C(=O)NCCc2ccccc2-c2ccccc2CCC(=O)NCc2ccccc2)cc1 | . | . | -4 | -2 | -1 | .
COc1ccccc1Cc1c(-c2ccco2)nc2ccc(Br)cn12 | . | 1 | 8 | 13 | 31* | 26*
O=C(O)CC(Sc1n[nH]c(=S)s1)C(=O)O (stereo not given) | 8 | -1 | 2 | 0 | 27* | 17
CC1(C)Cc2c(c(N3CCOCC3)nc3sc(C(=O)Nc4ccccc4)c(N)c23)CO1 | -3 | -10 | -1 | 4 | 27* | 23*
Cc1cccc(N2C(=O)CC(n3ccnc3)C2=O)c1C (stereo not given) | -4 | -1 | -2 | 5 | 36* | 6
